Test results published in ChEMBL document CHEMBL4118063, “Design, synthesis and evaluation of aromatic heterocyclic derivatives as potent antifungal agents” (Eur J Med Chem, 2017).
Values after ≈ are worked out from the molar mass of the structure shown.

Target: T1, Lanosterol 14-alpha demethylase (Candida albicans (strain SC5314 / ATCC MYA-2876) (Yeast), UniProt P10613)
Assay: Inhibition of CYP51 in Candida albicans ATCC SC5314 assessed as ergosterol content at 0.5 ug/ml by GS-MS analysis relative to total sterols (reference value: 98.7%)
Parameters: scale not given: the % may be the effect or the level left
Conditions: at 0.5 µg/mL

T1 sequence (P10613 whole entry): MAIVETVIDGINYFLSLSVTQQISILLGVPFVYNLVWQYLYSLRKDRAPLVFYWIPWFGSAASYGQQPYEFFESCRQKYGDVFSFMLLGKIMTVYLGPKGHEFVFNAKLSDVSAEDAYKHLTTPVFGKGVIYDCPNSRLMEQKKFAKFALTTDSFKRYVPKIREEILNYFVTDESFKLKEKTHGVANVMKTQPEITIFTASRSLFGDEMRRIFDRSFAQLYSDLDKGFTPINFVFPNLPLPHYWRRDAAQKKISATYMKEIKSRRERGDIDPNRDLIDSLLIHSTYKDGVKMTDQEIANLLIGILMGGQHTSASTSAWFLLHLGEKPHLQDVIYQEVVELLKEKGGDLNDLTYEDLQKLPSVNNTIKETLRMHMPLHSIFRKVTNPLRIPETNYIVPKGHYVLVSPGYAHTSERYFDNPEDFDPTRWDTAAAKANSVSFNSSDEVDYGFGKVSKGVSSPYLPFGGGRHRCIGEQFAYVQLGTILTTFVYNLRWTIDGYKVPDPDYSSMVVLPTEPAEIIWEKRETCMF

| Compound | Activity |
| --- | --- |
| CC(C)OC(=O)[C@H](Cn1ccnc1)NC(=O)c1cc(-c2ccccc2F)on1 | 30.8% |

Target: T1, Lanosterol 14-alpha demethylase
Assay: Inhibition of CYP51 in Candida albicans ATCC SC5314 assessed as lanosterol content at 0.125 ug/ml by GS-MS analysis relative to total sterols
Parameters: scale not given: the % may be the effect or the level left
Conditions: not given

| Compound | Activity |
| --- | --- |
| CC(C)OC(=O)[C@H](Cn1ccnc1)NC(=O)c1cc(-c2ccccc2F)on1 | 2.2% |

Target: T1, Lanosterol 14-alpha demethylase
Assay: Inhibition of CYP51 in Candida albicans ATCC SC5314 assessed as obtusifoliol content at 0.125 ug/ml by GS-MS analysis relative to total sterols (reference value: 0.6%)
Parameters: scale not given: the % may be the effect or the level left
Conditions: not given

| Compound | Activity |
| --- | --- |
| CC(C)OC(=O)[C@H](Cn1ccnc1)NC(=O)c1cc(-c2ccccc2F)on1 | 6.9% |

Test system: Candida tropicalis
Assay: Antifungal activity against Candida tropicalis cgmcc 2.3739 by broth microdilution method
Assay type: functional
Conditions: not given
In short: (§1)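 Serial twofold-style dilution in growth medium per NCCLS broth microdilution guidelines. Compounds dissolved in DMSO before dilution. Fluconazole and itraconazole served as positive controls. MIC was read as the lowest concentration that prevents visible fungal growth.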

| Compound | MIC |
| --- | --- |
| CC(C)OC(=O)[C@H](Cn1ccnc1)NC(=O)c1cc(-c2ccccc2F)on1 | 0.0312 µg/mL (≈ 0.0809 µM) |

Target: T1, Lanosterol 14-alpha demethylase
Assay: Inhibition of CYP51 in Candida albicans ATCC SC5314 assessed as increase in eburicol content by GS-MS analysis
Conditions: not given

| Compound | inhibition (INH) |
| --- | --- |
| CC(C)OC(=O)[C@H](Cn1ccnc1)NC(=O)c1cc(-c2ccccc2F)on1 | Dose-dependent effect |

Test system: Candida albicans
Assay: Antifungal activity against fluconazole-resistant Candida albicans strain 103 by broth microdilution method
Assay type: functional
Conditions: not given
In short: (§2)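 Broth serial dilution in 96-well plates per NCCLS guidelines; compounds dissolved in DMSO and serially diluted into growth medium; MIC taken as lowest concentration inhibiting visible fungal growth. Fluconazole-resistant clinical C. albicans isolates 100 and 103; fluconazole and itraconazole as positive controls.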

| Compound | MIC |
| --- | --- |
| CC(C)OC(=O)[C@H](Cn1ccnc1)NC(=O)c1cc(-c2ccccc2F)on1 | 1 µg/mL (≈ 2.59 µM) |

Test system: Candida albicans
Assay: Antifungal activity against Candida albicans ATCC SC5314 by broth microdilution method
Assay type: functional
Conditions: not given
In short: as §1

| Compound | MIC |
| --- | --- |
| CC(C)OC(=O)[C@H](Cn1ccnc1)NC(=O)c1cc(-c2ccccc2F)on1 | 0.0625 µg/mL (≈ 0.162 µM) |

Test system: Cryptococcus neoformans
Assay: Antifungal activity against Cryptococcus neoformans cgmcc 2.3161 by broth microdilution method
Assay type: functional
Conditions: not given
In short: as §1

| Compound | MIC |
| --- | --- |
| CC(C)OC(=O)[C@H](Cn1ccnc1)NC(=O)c1cc(-c2ccccc2F)on1 | 0.5 µg/mL (≈ 1.29 µM) |

Test system: Aspergillus fumigatus
Assay: Antifungal activity against Aspergillus fumigatus GIM 3.524 by broth microdilution method
Assay type: functional
Conditions: not given
In short: as §1

| Compound | MIC |
| --- | --- |
| CC(C)OC(=O)[C@H](Cn1ccnc1)NC(=O)c1cc(-c2ccccc2F)on1 | 4 µg/mL (≈ 10.4 µM) |

Target: T1, Lanosterol 14-alpha demethylase
Assay: Inhibition of CYP51 in Candida albicans ATCC SC5314 assessed as eburicol content at 0.125 ug/ml by GS-MS analysis relative to total sterols (reference value: 0.4%)
Parameters: scale not given: the % may be the effect or the level left
Conditions: not given

| Compound | Activity |
| --- | --- |
| CC(C)OC(=O)[C@H](Cn1ccnc1)NC(=O)c1cc(-c2ccccc2F)on1 | 4.9% |

Target: T1, Lanosterol 14-alpha demethylase
Assay: Inhibition of CYP51 in Candida albicans ATCC SC5314 assessed as lanosterol content at 0.5 ug/ml by GS-MS analysis relative to total sterols
Parameters: scale not given: the % may be the effect or the level left
Conditions: at 0.5 µg/mL

| Compound | Activity |
| --- | --- |
| CC(C)OC(=O)[C@H](Cn1ccnc1)NC(=O)c1cc(-c2ccccc2F)on1 | 16.7% |

Target: T1, Lanosterol 14-alpha demethylase
Assay: Inhibition of CYP51 in Candida albicans ATCC SC5314 assessed as decrease in ergosterol content by GS-MS analysis
Conditions: not given

| Compound | inhibition (INH) |
| --- | --- |
| CC(C)OC(=O)[C@H](Cn1ccnc1)NC(=O)c1cc(-c2ccccc2F)on1 | Dose-dependent effect |

Target: T1, Lanosterol 14-alpha demethylase
Assay: Inhibition of CYP51 in Candida albicans ATCC SC5314 assessed as obtusifoliol content at 0.03125 ug/ml by GS-MS analysis relative to total sterols (reference value: 0.6%)
Parameters: scale not given: the % may be the effect or the level left
Conditions: not given

| Compound | Activity |
| --- | --- |
| CC(C)OC(=O)[C@H](Cn1ccnc1)NC(=O)c1cc(-c2ccccc2F)on1 | 4.3% |

Target: T1, Lanosterol 14-alpha demethylase
Assay: Inhibition of CYP51 in Candida albicans ATCC SC5314 assessed as lanosterol content at 2 ug/ml by GS-MS analysis relative to total sterols
Parameters: scale not given: the % may be the effect or the level left
Conditions: at 2 µg/mL

| Compound | Activity |
| --- | --- |
| CC(C)OC(=O)[C@H](Cn1ccnc1)NC(=O)c1cc(-c2ccccc2F)on1 | 22% |

Target: T1, Lanosterol 14-alpha demethylase
Assay: Inhibition of CYP51 in Candida albicans ATCC SC5314 assessed as ergosterol content at 8 ug/ml by GS-MS analysis relative to total sterols (reference value: 98.7%)
Parameters: scale not given: the % may be the effect or the level left
Conditions: at 8 µg/mL

| Compound | Activity |
| --- | --- |
| CC(C)OC(=O)[C@H](Cn1ccnc1)NC(=O)c1cc(-c2ccccc2F)on1 | 0.7% |

Test system: not listed separately
Assay: Metabolic stability in human plasma assessed as parent compound remaining at 60 mins
Assay type: ADME, cell-free
Conditions: read-out: Stability

| Compound | remaining at 1 h |
| --- | --- |
| CC(C)OC(=O)[C@H](Cn1ccnc1)NC(=O)c1cc(-c2ccccc2F)on1 | 95.3% |

Target: T1, Lanosterol 14-alpha demethylase
Assay: Inhibition of CYP51 in Candida albicans ATCC SC5314 assessed as lanosterol content at 8 ug/ml by GS-MS analysis relative to total sterols
Parameters: scale not given: the % may be the effect or the level left
Conditions: at 8 µg/mL

| Compound | Activity |
| --- | --- |
| CC(C)OC(=O)[C@H](Cn1ccnc1)NC(=O)c1cc(-c2ccccc2F)on1 | 26.7% |

Target: T1, Lanosterol 14-alpha demethylase
Assay: Inhibition of CYP51 in Candida albicans ATCC SC5314 assessed as eburicol content at 0.03125 ug/ml by GS-MS analysis relative to total sterols (reference value: 0.4%)
Parameters: scale not given: the % may be the effect or the level left
Conditions: not given

| Compound | Activity |
| --- | --- |
| CC(C)OC(=O)[C@H](Cn1ccnc1)NC(=O)c1cc(-c2ccccc2F)on1 | 1.7% |

Target: T1, Lanosterol 14-alpha demethylase
Assay: Inhibition of CYP51 in Candida albicans ATCC SC5314 assessed as ergosterol content at 0.125 ug/ml by GS-MS analysis relative to total sterols (reference value: 98.7%)
Parameters: scale not given: the % may be the effect or the level left
Conditions: not given

| Compound | Activity |
| --- | --- |
| CC(C)OC(=O)[C@H](Cn1ccnc1)NC(=O)c1cc(-c2ccccc2F)on1 | 85.9% |

Target: T1, Lanosterol 14-alpha demethylase
Assay: Inhibition of CYP51 in Candida albicans ATCC SC5314 assessed as obtusifoliol content at 0.5 ug/ml by GS-MS analysis relative to total sterols (reference value: 0.6%)
Parameters: scale not given: the % may be the effect or the level left
Conditions: at 0.5 µg/mL

| Compound | Activity |
| --- | --- |
| CC(C)OC(=O)[C@H](Cn1ccnc1)NC(=O)c1cc(-c2ccccc2F)on1 | 6.9% |

Target: T1, Lanosterol 14-alpha demethylase
Assay: Inhibition of CYP51 in Candida albicans ATCC SC5314 assessed as eburicol content at 8 ug/ml by GS-MS analysis relative to total sterols (reference value: 0.4%)
Parameters: scale not given: the % may be the effect or the level left
Conditions: at 8 µg/mL

| Compound | Activity |
| --- | --- |
| CC(C)OC(=O)[C@H](Cn1ccnc1)NC(=O)c1cc(-c2ccccc2F)on1 | 63.7% |

Test system: Candida albicans
Assay: Antifungal activity against Candida albicans CPCC 400523 by broth microdilution method
Assay type: functional
Conditions: not given
In short: as §1

| Compound | MIC |
| --- | --- |
| CC(C)OC(=O)[C@H](Cn1ccnc1)NC(=O)c1cc(-c2ccccc2F)on1 | 0.25 µg/mL (≈ 0.647 µM) |

Target: T1, Lanosterol 14-alpha demethylase
Assay: Inhibition of CYP51 in Candida albicans ATCC SC5314 assessed as ergosterol content at 2 ug/ml by GS-MS analysis relative to total sterols (reference value: 98.7%)
Parameters: scale not given: the % may be the effect or the level left
Conditions: at 2 µg/mL

| Compound | Activity |
| --- | --- |
| CC(C)OC(=O)[C@H](Cn1ccnc1)NC(=O)c1cc(-c2ccccc2F)on1 | 5.4% |

Target: T1, Lanosterol 14-alpha demethylase
Assay: Inhibition of CYP51 in Candida albicans ATCC SC5314 assessed as eburicol content at 0.5 ug/ml by GS-MS analysis relative to total sterols (reference value: 0.4%)
Parameters: scale not given: the % may be the effect or the level left
Conditions: at 0.5 µg/mL

| Compound | Activity |
| --- | --- |
| CC(C)OC(=O)[C@H](Cn1ccnc1)NC(=O)c1cc(-c2ccccc2F)on1 | 45.6% |

Target: T1, Lanosterol 14-alpha demethylase
Assay: Inhibition of CYP51 in Candida albicans ATCC SC5314 assessed as eburicol content at 2 ug/ml by GS-MS analysis relative to total sterols (reference value: 0.4%)
Parameters: scale not given: the % may be the effect or the level left
Conditions: at 2 µg/mL

| Compound | Activity |
| --- | --- |
| CC(C)OC(=O)[C@H](Cn1ccnc1)NC(=O)c1cc(-c2ccccc2F)on1 | 63.3% |

Target: T1, Lanosterol 14-alpha demethylase
Assay: Inhibition of CYP51 in Candida albicans ATCC SC5314 assessed as increase in lanosterol content by GS-MS analysis
Conditions: not given

| Compound | inhibition (INH) |
| --- | --- |
| CC(C)OC(=O)[C@H](Cn1ccnc1)NC(=O)c1cc(-c2ccccc2F)on1 | Dose-dependent effect |

Target: T1, Lanosterol 14-alpha demethylase
Assay: Inhibition of CYP51 in Candida albicans ATCC SC5314 assessed as obtusifoliol content at 8 ug/ml by GS-MS analysis relative to total sterols (reference value: 0.6%)
Parameters: scale not given: the % may be the effect or the level left
Conditions: at 8 µg/mL

| Compound | Activity |
| --- | --- |
| CC(C)OC(=O)[C@H](Cn1ccnc1)NC(=O)c1cc(-c2ccccc2F)on1 | 8.9% |

Test system: not listed separately
Assay: Metabolic stability in human plasma assessed as parent compound remaining at 120 mins
Assay type: ADME, cell-free
Conditions: read-out: Stability

| Compound | remaining at 2 h |
| --- | --- |
| CC(C)OC(=O)[C@H](Cn1ccnc1)NC(=O)c1cc(-c2ccccc2F)on1 | 91.8% |

Target: T1, Lanosterol 14-alpha demethylase
Assay: Inhibition of CYP51 in Candida albicans ATCC SC5314 assessed as ergosterol content at 0.03125 ug/ml by GS-MS analysis relative to total sterols (reference value: 98.7%)
Parameters: scale not given: the % may be the effect or the level left
Conditions: not given

| Compound | Activity |
| --- | --- |
| CC(C)OC(=O)[C@H](Cn1ccnc1)NC(=O)c1cc(-c2ccccc2F)on1 | 93.9% |

Test system: Candida albicans
Assay: Antifungal activity against fluconazole-resistant Candida albicans strain 100 by broth microdilution method
Assay type: functional
Conditions: not given
In short: as §2

| Compound | MIC |
| --- | --- |
| CC(C)OC(=O)[C@H](Cn1ccnc1)NC(=O)c1cc(-c2ccccc2F)on1 | 1 µg/mL (≈ 2.59 µM) |

Target: T1, Lanosterol 14-alpha demethylase
Assay: Inhibition of CYP51 in Candida albicans ATCC SC5314 assessed as obtusifoliol content at 2 ug/ml by GS-MS analysis relative to total sterols (reference value: 0.6%)
Parameters: scale not given: the % may be the effect or the level left
Conditions: at 2 µg/mL

| Compound | Activity |
| --- | --- |
| CC(C)OC(=O)[C@H](Cn1ccnc1)NC(=O)c1cc(-c2ccccc2F)on1 | 9.2% |
